Measurements reported in ChEMBL document CHEMBL4020760, “Discovery of a Small Molecule Probe That Post-Translationally Stabilizes the Survival Motor Neuron Protein for the Treatment of Spinal Muscular Atrophy” (J Med Chem, 2017).
In brackets after ≈: the same amount, converted by molar mass. Activity calls are given as the source filed them. No cut-off for these calls is given here.

Key:
[1] = Fraction unbound in mouse plasma; format: ADME, cell-free
Method in brief: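 Plasma protein binding measured in mouse and human plasma and expressed as percent free.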

Plasma [2] = assay: AUC (0 to 24 hrs) in mouse plasma at 20 mg/kg, ip; format: ADME, organism-based; design: dose 20 mg/kg, time < 24 hr, route intraperitoneal; details: in vivo
CYP1A2 = target: T1, CYP1A2 (Homo sapiens, UniProt P05177); assay: Inhibition of CYP1A2 (unknown origin) at 10 uM; format: ADME
T1 sequence (P05177 whole entry): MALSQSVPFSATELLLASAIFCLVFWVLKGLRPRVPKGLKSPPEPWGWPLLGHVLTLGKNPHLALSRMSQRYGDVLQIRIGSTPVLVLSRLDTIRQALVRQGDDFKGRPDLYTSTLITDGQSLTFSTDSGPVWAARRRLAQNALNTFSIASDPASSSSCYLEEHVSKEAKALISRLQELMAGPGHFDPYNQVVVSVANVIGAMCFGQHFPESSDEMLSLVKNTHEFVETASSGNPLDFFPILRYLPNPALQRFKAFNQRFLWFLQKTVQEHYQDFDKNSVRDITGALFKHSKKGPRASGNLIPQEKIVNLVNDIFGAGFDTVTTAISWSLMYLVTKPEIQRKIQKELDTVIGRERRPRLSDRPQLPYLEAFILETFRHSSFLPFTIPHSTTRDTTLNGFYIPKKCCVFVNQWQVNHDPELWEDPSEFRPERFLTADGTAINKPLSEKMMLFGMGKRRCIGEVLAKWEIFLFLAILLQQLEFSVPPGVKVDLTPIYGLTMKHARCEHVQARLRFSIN

[3] = AUC (0 to 24 hrs) in mouse brain at 20 mg/kg, po; format: ADME, organism-based; design: time < 24 hr, dose 20 mg/kg, route oral
CYP2C9 = CYP2C9 (Homo sapiens, UniProt P11712); assay: Inhibition of CYP2C9 (unknown origin) at 10 uM; format: ADME
CYP2C9, sequence (P11712 whole entry): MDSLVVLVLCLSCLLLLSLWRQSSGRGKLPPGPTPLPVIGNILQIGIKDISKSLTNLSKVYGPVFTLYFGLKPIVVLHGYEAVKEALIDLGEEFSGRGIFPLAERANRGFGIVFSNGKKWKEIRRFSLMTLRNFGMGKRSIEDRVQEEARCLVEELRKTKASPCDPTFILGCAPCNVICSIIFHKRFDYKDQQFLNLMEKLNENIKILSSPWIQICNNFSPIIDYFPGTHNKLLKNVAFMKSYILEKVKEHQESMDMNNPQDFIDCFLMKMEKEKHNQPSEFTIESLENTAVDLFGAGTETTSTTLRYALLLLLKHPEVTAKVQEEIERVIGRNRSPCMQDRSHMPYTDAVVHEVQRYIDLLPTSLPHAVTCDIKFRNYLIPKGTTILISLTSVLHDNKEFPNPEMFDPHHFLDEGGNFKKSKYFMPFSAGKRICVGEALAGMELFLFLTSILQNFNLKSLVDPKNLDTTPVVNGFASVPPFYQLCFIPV

Renilla = assay: Effect on renilla recombinant luciferase protein
[4] = AUC (0 to 24 hrs) in mouse brain at 20 mg/kg, ip; format: ADME, organism-based; design: time < 24 hr, dose 20 mg/kg, route intraperitoneal
CYP2A6 = target: T2, CYP2A6 (Homo sapiens, UniProt P11509); assay: Inhibition of CYP2A6 (unknown origin) at 10 uM; format: ADME
T2 sequence (P11509 whole entry): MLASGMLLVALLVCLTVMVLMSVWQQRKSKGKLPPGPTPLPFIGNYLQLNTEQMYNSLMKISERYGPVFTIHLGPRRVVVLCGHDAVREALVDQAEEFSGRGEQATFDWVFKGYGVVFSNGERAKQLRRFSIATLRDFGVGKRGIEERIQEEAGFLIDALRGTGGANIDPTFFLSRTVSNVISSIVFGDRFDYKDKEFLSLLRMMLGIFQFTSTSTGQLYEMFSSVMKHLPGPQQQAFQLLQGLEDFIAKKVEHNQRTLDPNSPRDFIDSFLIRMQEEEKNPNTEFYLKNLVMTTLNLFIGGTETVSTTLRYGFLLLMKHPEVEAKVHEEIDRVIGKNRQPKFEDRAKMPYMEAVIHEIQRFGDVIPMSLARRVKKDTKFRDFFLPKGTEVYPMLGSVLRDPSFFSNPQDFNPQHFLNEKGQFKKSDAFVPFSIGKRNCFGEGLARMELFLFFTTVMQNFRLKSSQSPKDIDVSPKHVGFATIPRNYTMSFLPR

Plasma [5] = assay: Half life in mouse plasma after 60 mins; format: ADME, cell-free; details: 1 h
HEK293 [6] = assay: Effect on cycloheximide-induced reduction in basal level of polyubiquitinated protein level in HEK293 cells at 1 uM pretreated for 2 hrs followed by cycloheximide addition measured after 6 hrs by SDS-PAGE analysis; format: functional, cell-based; details: Homo sapiens
Method in brief: (§1)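 HEK293 cells pretreated 2 h with test compound or MG-132 (1 and 10 μM), then DMSO or cycloheximide (10 μM) added and incubated a further 6 h; final DMSO 0.2%. Lysates run on 4–15% gradient SDS-PAGE; anti-ubiquitin blot for polyubiquitinated proteins, tubulin as loading control.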

Brain = assay: Half life in mouse brain at 20 mg/kg, po; format: ADME, organism-based; details: in vivo
Plasma [7] = assay: Tmax in mouse plasma at 20 mg/kg, ip; format: ADME, organism-based; details: in vivo
[8] = target: Survival motor neuron protein (Homo sapiens) (UniProt Q16637); assay: Stabilization of SMN protein in 3813T fibroblasts derived from human SMA patient assessed as increase in SMN protein level at 2 uM after 48 hrs by SDS-PAGE and immunoblot
Survival motor neuron protein (Homo sapiens), sequence (Q16637 whole entry, the tested form may be a part): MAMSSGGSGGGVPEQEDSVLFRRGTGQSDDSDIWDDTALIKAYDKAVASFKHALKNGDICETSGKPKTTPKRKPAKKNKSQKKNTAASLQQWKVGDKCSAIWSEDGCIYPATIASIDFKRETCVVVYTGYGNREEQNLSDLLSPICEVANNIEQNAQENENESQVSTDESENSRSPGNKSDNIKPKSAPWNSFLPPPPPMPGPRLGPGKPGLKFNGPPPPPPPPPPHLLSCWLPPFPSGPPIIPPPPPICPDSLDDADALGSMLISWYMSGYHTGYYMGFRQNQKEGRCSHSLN
Method in brief: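 hTERT-immortalized SMA patient 3813T fibroblasts seeded at 6000/well, next day dosed for 48 h at indicated concentrations, 0.1% DMSO. Lysed in boiling buffer (150 mM NaCl, 10 mM Tris pH 8.0, 2% SDS), run on 10% SDS-PAGE, SMN immunoblotted, normalized to tubulin or actin as fold over DMSO; one-way ANOVA with Dunnett.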

[9] = target: Survival motor neuron protein (Homo sapiens) (UniProt Q16637); assay: Stabilization of human luc fused SMN protein expressed in HEK293 cells at 10 uM after 24 hrs in presence of 10 uM cycloheximide by luciferase reporter gene assay; format: cell-based
Method in brief: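 SMN2-luciferase reporter cells were maintained in high-glucose DMEM with 10% FBS, Pen/Strep and hygromycin at 37 °C. They were treated at the same time with cycloheximide (10 μM), to block protein synthesis, and with compound or DMSO. Cells were lysed at set time points, and SMN2-luc (firefly) and Renilla-luc activities were read by dual-luciferase assay.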

[10] = target: Survival motor neuron protein (Homo sapiens) (UniProt Q16637); assay: Stabilization of human SMN protein expressed in HEK293 cells at 10 to 30 uM after 24 hrs by luciferase reporter gene assay; format: cell-based
Method in brief: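 SMN2-luc reporter cells seeded at 25,000/well overnight, then treated 24 h with six doses (3-fold serial dilutions, top final 10 or 30 μM), 0.1% DMSO. Firefly and Renilla luciferase read by dual-luciferase assay, normalized to DMSO as percent; EC50 and maximal activation from curves. Mean ± SEM, ≥3 trials.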

HEK293 [11] = assay: Effect on luciferase expression in human HEK293 cells expressing SV40 promoter at 10 to 30 uM after 24 hrs by luciferase reporter gene assay; format: ADME, cell-based; details: hek293, 24 h
Plasma [12] = assay: Cmax in mouse plasma at 20 mg/kg, ip; format: ADME, organism-based; design: dose 20 mg/kg, route intraperitoneal; details: in vivo
HEK293 [13] = assay: Effect on basal level of polyubiquitinated protein in HEK293 cells at 1 and 10 uM incubated for 2 hrs by SDS-PAGE analysis; format: cell-based; details: human, hek293, 2 h; method in brief: as §1
[14] = Aqueous solubility of the compound at pH 7.4; format: physicochemical; details: aqueous solution
Method in brief: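 Kinetic solubility measured in aqueous medium at pH 7.4.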

fraction unbound [1]: 0.047 | AUC (Plasma [2]): 34291 ng·h/mL | inhibition at 10 µM (CYP1A2): < 50% | AUC(0-t) at 24 h [3]: 2220 ng·h/mL | inhibition at 10 µM (CYP2C9): < 50% | Activity (Renilla): inactive | AUC(0-t) at 24 h [4]: 51300 ng·h/mL | inhibition at 10 µM (CYP2A6): < 50% | t1/2 (Plasma [5]): 326 min | t1/2 (Brain): 2.8 h | Tmax (Plasma [7]): 30 min | Cmax (Plasma [12]): 7660 ng/mL | solubility kinetic [14]: 31 µM (≈ 10.1 µg/mL)
SMILES: O=C(Nc1ncc(C2(O)CCC2)s1)c1ccc(F)c(Cl)c1
Activity (HEK293 [6]): inactive | fold change (FC) [8]: 2 | Activity [9]: Active | Activity [10]: Active | Activity (HEK293 [11]): Non-Toxic | Activity (HEK293 [13]): Non-Toxic
